HUVEC prolif 384: blocks proliferation of human endothelial cells. HUVEC proliferation, CellTiter-Glo luminescence, 72 h; hits give low values. viability, % at 10 µM (by protocol). 1.1% of 86,000 active;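 active means viability at or below 30%; inactive means viability above 30%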;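 further: 100% = median luminescence of DMSO-only cell control wells on each plate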
H69AR inhibit: blocks growth of human H69AR lung tumor cells | H69AR lung tumor viability, ATP luminescence, 72 h; hits give low values | viability, % at 10 µM | 6% of 85,000 active | AID 598;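 active means viability at or below 40%; inactive means viability above 40%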;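 further: multidrug resistant small cell line overexpressing MRP-1 efflux transporter; 100% = mean luminescence of untreated control wells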
bCat KO growth: beta-catenin-lacking colon tumor cell growth suppression. viability, % at 10 µM. AID 818. 1.5% of 140,000 active. HCT116 beta-catenin knockout viability, CellTiter-Glo, 60 h; hits give low values;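 active means viability at or under a set limit, the compound median less 4 SD, cut at about 6% in these data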;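 further: 0% = Hyamine 1622 control at 20 µM and 100% = untreated cell control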
Fibroblast inh: blocks proliferation of human lung fibroblasts | LL 47 human lung fibroblast viability, ATP luminescence; hits give low values | viability, % at 10 µM | 1.1% of 85,000 active;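 active means viability at or below 50% in the single dose screen; inactive means viability above 50%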;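 further: compound exposure lasted 72 h before the ATP readout; 100% = median luminescence of untreated cell-only wells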
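Times – overnight cell rest, 72 h compound treatment at 37 °C · Test system – human lung fibroblast line LL 47, low passage · Amount – 1,150 cells in each well · Controls – cell-only wells, no compound · Doses – 0.1% DMSO in all compound wells · Measured by – CellTiter-Glo luminescence · Buffer or medium – IMEM plus 15% FBS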
HCT116 PTEN-null: growth suppressors of cells with PTEN tumor suppressor deletion. HCT116 PTEN-null viability, CellTiter-Glo, 60 h; hits give low values. viability, % at 10 µM. 1.2% of 140,000 active;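 active means viability at or below a set limit, 4 SD under the median of all tested compounds, cut at about 3.7% in these data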;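 further: PTEN knockout HCT116 line with beta catenin targeted HCT116 as companion control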
Numbers without * were called inactive; . = no result given. This is one part of a sample in which hits are shown more often than they occur.

SMILES	HUVEC prolif 384	H69AR inhibit	bCat KO growth	Fibroblast inh	HCT116 PTEN-null
CCc1cc2ccc(C)cc2nc1SCC(=O)N1CCN(C(=O)c2ccco2)CC1	86	36*	72	95	78
CCOC(=O)c1sc2nc(C)cc(C)c2c1N	99	102	67	102	85
CCOC(=O)C1=C(C)NC(=O)NC1/C(C)=C/c1ccccc1 (stereo not given)	87	95	89	92	95
O=C(NCCc1ccccc1)c1cccc([N+](=O)[O-])c1	.	.	87	.	98
O=S(=O)(N/N=C/c1ccc(Cl)cc1)c1ccc(Cc2ncc(C(F)(F)F)cc2Cl)s1	85	112	87	102	105
CCOc1ccc(-c2nnc3n2N=C(c2ccc(OC)cc2)CS3)cc1	97	51	86	85	84
CC1=CC(C)(C)Nc2ccc(OC(=O)c3ccco3)cc21	.	.	1.6*	.	1.3*
O=C(C1=C(c2ccccc2)C(=O)c2ccccc2C1=O)c1ccccc1	.	.	1.5*	.	1.5*
COc1cc(N=c2ssnc2Cl)c(OC)cc1Cl	85	1.1*	101	44*	104
CCOC(=O)c1c(NC(=O)c2cc(-c3ccc(Cl)s3)nc3ccccc23)sc(C(N)=O)c1C	.	.	3.6*	.	1.2*
CCc1nc(Nc2ccc3c(c2)OCCO3)c2oc3ccccc3c2n1	40	38*	68	89	60
CCOc1ccccc1CN1C(=O)NC(C)(c2ccccc2)C1=O (stereo not given)	85	86	90	96	97
CC1=C/C(=N\OC(=O)/C=C/c2ccccc2)C(C)=CC1=O	.	.	47	.	52
COC(=O)c1ccc2c(c1O)C(=O)c1ccccc1C2=O	.	.	4.5*	.	2.8*
Cc1ccc2oc3c(c(=O)c2c1)C(c1cccs1)N(CCCN(C)C)C3=O (stereo not given)	95	80	.	99	.
COc1cccc(C2=CC(c3cc(OC)ccc3OC)n3nnnc3N2)c1 (stereo not given)	45	5.4*	26	71	28
COc1ccc(Nc2cc(C)nc3nc(C)nn23)c(OC)c1	100	85	86	97	97
CCc1ccc(-c2nc(CN3CCC(C(=O)NCc4ccccc4OC)CC3)c(C)o2)cc1	32	18*	21	66	34
CC1CCN(S(=O)(=O)c2ccc3c(c2)N(CC(=O)NCc2cccnc2)C(=O)CS3)CC1	.	.	95	.	91
Cc1oc(-c2ccc(Cl)cc2)nc1CN1CCC(C(=O)N2CCN(Cc3ccccc3)CC2)CC1	16*	83	2.0*	82	7
COc1ccc(CNC(=O)C2CC(c3cccc(OC)c3)=NO2)cc1 (stereo not given)	90	90	93	105	89
CCN(CC)c1ccc(NC(=O)C2CCCN(S(=O)(=O)c3cnc[nH]3)C2)c(C)c1 (stereo not given)	101	91	103	100	102
CC(C)(C)NS(=O)(=O)c1ccc(NS(=O)(=O)c2ccc(F)cc2)cc1	100	92	96	102	97
OC(C#Cc1ccccn1)c1cccs1 (stereo not given)	7.9*	13*	60	85	60
O=C(Cn1cnc2sc(-c3ccccc3)cc2c1=O)NCc1ccccc1	51	22*	2.1*	65	2.2*
SMILES	HUVEC prolif 384	H69AR inhibit	bCat KO growth	Fibroblast inh	HCT116 PTEN-null
Cc1ccc(C)c(OCC(O)CN2CCC(CN3C(=O)c4cccc5cccc(c45)C3=O)CC2)c1 (stereo not given)	.	.	1.2*	.	1.2*
COc1ccc2[nH]c3c(Cl)ncnc3c2c1	.	.	5.7*	.	9
Cc1ccc2nc(N(CCCN(C)C)C(=O)CCc3ccccc3)sc2c1	.	.	2.4*	.	1.5*
CCOc1ccc(N(CC(=O)Nc2cccc(F)c2)S(=O)(=O)c2c(C)noc2C)cc1	86	30*	64	75	66
CC1=C(C(=O)OC(C)C)C(C)NC(=O)N1 (stereo not given)	91	90	94	100	102
Cc1ccc(S(=O)(=O)/N=C(/Nc2c(C)n(C)n(-c3ccccc3)c2=O)c2ccccc2)cc1	.	.	92	.	95
CCOC(=O)C(/C=N/c1cc(C)nn1-c1ccccc1)=C(\C)O	94	95	88	93	78
Cc1nn(-c2cc(N3CCOCC3)ccc2[N+](=O)[O-])c(=O)c2ccccc12	91	101	98	96	98
CCCCNc1ncnc2c1cnn2-c1ccccc1	72	13*	15	68	23
CC12CNCC(C)(CN(C(c3ccccc3)c3ccccc3)C1)C2	88	50	54	87	57
CN1CCN(C2=C(Cl)C(=O)N(c3ccc(Cl)c(Cl)c3)C2=O)CC1	88	8.5*	81	94	86
O=C(N=Nc1c(O)[nH]c2ccc(Br)cc12)c1cc(-c2cccc3ccccc23)n[nH]1	.	.	70	.	52
CCSC1(SCC)N=C(N)C2(C#N)C(c3ccc(OC)c(OC)c3OC)C12C#N (stereo not given)	45	2.1*	76	51	85
O=c1[nH]c(Nc2nc3ccccc3o2)nc2c1CCCC2	55	17*	3.3*	5.6*	2.8*
COc1ccc(C(=O)Oc2ccc(=O)n(-c3ccccc3)n2)cc1	.	.	102	.	93
COc1ccc(N2C(=O)/C(=C/c3ccc([N+](=O)[O-])cc3)C=C2c2ccccc2)cc1	56	21*	38	61	47
COc1cccc(OC)c1C(=O)OCC(=O)Nc1ccc(OC(F)(F)F)cc1	.	.	102	.	91
COc1ccc(C2=NOC(C(=O)NCc3ccc(F)cc3)C2)cc1OC (stereo not given)	47	28*	12	46*	15
CCCCN1C(=O)CN(CCc2ccccc2)C(=O)C1c1ccc(OC)cc1 (stereo not given)	104	38*	92	92	87
Cc1occc1-c1nnc(SCC(=O)N(C)C)o1	96	85	101	105	99
Cc1ccc2nc3c(cc(C(=O)NCc4ccccc4)c(=N)n3CCCn3ccnc3)c(=O)n2c1	49	66	.	87	.
CCOC(=O)c1[nH]c2ccc(F)cc2c1NC(=O)C(C)N1CCc2cc(OC)c(OC)cc2C1 (stereo not given)	60	2.4*	29	74	29
Cc1cc(C)n(-c2nc(-n3nc(C)cc3C)c3c4c(sc3n2)COC(C)(C)C4)n1	106	26*	94	87	91
COc1cc(C(=O)OCC(=O)c2cc(C)n(C)c2C)cc(NC(=O)c2ccco2)c1OC	27*	11*	87	84	88
Cc1cc(C)c2nc(C(F)(F)F)nc(NCCCN3CCOCC3)c2c1	6.4*	8.9*	23	51	38
CCOC(=O)C1=C(CC)Nc2ccccc2N=C1NC(=O)Cn1cnc2ccccc2c1=O	100	97	79	103	74
CCOC(=O)c1cnc(SCC(=O)Nc2sc(C)c(C)c2C#N)nc1N	61	94	2.8*	52	3.1*
Cn1c(=O)c2cc(S(=O)(=O)N3CCN(c4cccc(C(F)(F)F)c4)CC3)ccc2n(C)c1=O	68	25*	68	58	58
CCOc1ccc(-c2nn3c(-c4ccccc4)nnc3s2)cc1	19*	77	111	102	100
